From ChEMBL document CHEMBL4316592, “Synthesis of new derivatives of boehmeriasin A and their biological evaluation in liver cancer” (Eur J Med Chem, 2019) come the findings set out here.

Calls of active or inactive are those of the source. No cut-off for these calls is given here.

Assay [1] deals with Hep 3B2. Nature of the assay: Cytotoxicity against human Hep3B cells after 72 hrs by SRB assay. The assay is classed as functional, cell-based. Conditions: Homo sapiens, Hep3B, 72 h; read-out: IC50. In short, it runs like this:
(§1)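 SRB assay. Cells plated per well (HCT116 3000; Huh7, Hep3B, HepG2, MCF-7 2000; Mahlavu, FOCUS, SNU475 1000) and grown 24 h. Compounds came from 20 mM DMSO stocks and were tested in triplicate, 40 to 2,5 (or 2,5 to 0,03) per printed range, for 72 h. Cells fixed in 10% TCA, stained with 0.4% SRB, dye dissolved in 10 mM Tris, A515 read. IC50 derived after DMSO normalization.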

Assay [2] relates to MCF-12A. Nature of the assay: Cytotoxicity against human MCF12A cells after 72 hrs by SRB assay. It is filed as cell-based. The following applies: Homo sapiens, MCF-12A, 72 h; read-out: IC50. In general terms: Sulforhodamine B stains cellular protein and so reports cell mass.
For assay [3], the target named is T1, Mitogen-activated protein kinase kinase kinase 5 (Homo sapiens) (UniProt Q99683).
T1 sequence (whole entry): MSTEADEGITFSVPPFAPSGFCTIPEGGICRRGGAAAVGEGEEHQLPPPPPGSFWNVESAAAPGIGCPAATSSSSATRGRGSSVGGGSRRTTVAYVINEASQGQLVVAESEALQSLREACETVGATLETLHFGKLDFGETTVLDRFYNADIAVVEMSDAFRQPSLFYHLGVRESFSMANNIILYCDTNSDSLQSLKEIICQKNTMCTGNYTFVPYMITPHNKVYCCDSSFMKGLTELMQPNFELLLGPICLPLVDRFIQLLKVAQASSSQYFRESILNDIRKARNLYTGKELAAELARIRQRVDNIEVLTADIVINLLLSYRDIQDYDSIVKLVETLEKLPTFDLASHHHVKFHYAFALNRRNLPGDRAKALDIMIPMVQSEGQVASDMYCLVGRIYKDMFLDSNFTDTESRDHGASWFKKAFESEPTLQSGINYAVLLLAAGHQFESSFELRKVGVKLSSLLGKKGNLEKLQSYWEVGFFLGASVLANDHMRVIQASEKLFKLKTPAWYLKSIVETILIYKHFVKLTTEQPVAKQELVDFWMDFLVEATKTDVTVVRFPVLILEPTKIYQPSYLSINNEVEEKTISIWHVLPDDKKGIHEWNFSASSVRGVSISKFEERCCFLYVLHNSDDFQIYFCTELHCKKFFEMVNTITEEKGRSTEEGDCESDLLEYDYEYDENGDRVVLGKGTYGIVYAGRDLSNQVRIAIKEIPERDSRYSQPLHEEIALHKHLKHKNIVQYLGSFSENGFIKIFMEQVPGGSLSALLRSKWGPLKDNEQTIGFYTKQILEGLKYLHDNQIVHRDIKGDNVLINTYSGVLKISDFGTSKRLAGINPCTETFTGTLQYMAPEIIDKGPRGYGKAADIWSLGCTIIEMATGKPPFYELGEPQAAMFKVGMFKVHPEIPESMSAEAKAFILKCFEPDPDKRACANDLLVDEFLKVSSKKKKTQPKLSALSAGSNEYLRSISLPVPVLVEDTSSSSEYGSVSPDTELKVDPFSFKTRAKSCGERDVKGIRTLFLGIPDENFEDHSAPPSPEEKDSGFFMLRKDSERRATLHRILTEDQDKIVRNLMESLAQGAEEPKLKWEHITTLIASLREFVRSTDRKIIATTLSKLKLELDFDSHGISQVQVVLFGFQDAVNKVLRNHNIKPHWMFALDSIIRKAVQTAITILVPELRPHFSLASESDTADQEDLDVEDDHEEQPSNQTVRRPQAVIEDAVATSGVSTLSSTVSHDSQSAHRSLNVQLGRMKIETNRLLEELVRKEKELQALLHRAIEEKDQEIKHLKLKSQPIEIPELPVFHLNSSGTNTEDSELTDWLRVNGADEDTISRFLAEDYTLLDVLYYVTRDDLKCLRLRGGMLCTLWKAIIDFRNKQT
Nature of the assay: Inhibition of ASK1 Ser-966 phosphorylation in human HuH7 cells at 1 uM after 24 to 72 hrs by Western blot analysis. The assay is classed as cell-based.

Assay [4] concerns Mahlavu. Description: Induction of apoptosis in human Mahlavu cells assessed as increase in cytochrome C levels at 1 uM by Hoechst staining-based assay. It is filed as functional, cell-based.
Assay [5] concerns Huh-7. Nature of the assay: Cell cycle arrest in human HuH7 cells assessed as accumulation of cells at G1 phase at 1 uM after 24 hrs by propidium iodide staining-based flow cytometric analysis (reference value: 41.7%). It is filed as functional. For orientation: A flow cytometer gives signals particle by particle.
Assay [6] concerns Mahlavu. Description: Cell cycle arrest in human Mahlavu cells assessed as accumulation of cells at subG1 phase at 1 uM after 72 hrs by propidium iodide staining-based flow cytometric analysis (reference value: 22.4%). The assay is classed as functional.
Assay [7] deals with Mahlavu. Nature of the assay: Induction of apoptosis in human Mahlavu cells assessed as late apoptotic cells at 1 uM after 72 hrs by Annexin V-FITC/propidium iodide staining-based flow cytometric analysis (reference value: 3.48%). It is filed as functional.
For assay [8], the system named is Huh-7. Nature of the assay: Cell cycle arrest in human HuH7 cells assessed as accumulation of cells at G2/M phase at 1 uM after 48 hrs by propidium iodide staining-based flow cytometric analysis (reference value: 33.5%). The assay is classed as functional.
Assay [9] has as its system Huh-7. Description: Induction of apoptosis in human HuH7 cells assessed as viable cells at 1 uM after 24 hrs by Annexin V-FITC/propidium iodide staining-based flow cytometric analysis (reference value: 97.30%). Conditions: Huh-7, 24 h, read-out: Activity. It is filed as functional.
In assay [10] the test system is Mahlavu. Nature of the assay: Cell cycle arrest in human Mahlavu cells assessed as accumulation of cells at G1 phase at 1 uM after 24 hrs by propidium iodide staining-based flow cytometric analysis (reference value: 33.8%). It is filed as functional.
Assay [11] relates to HepG2. Description: Cytotoxicity against human HepG2 cells after 72 hrs by SRB assay. Conditions: Homo sapiens, HepG2, 72 h; read-out: IC50. The assay is classed as functional, cell-based. In short, it runs like this:
as §1

Assay [12] relates to Mahlavu. Description: Down-regulation of CDK2 protein expression in human Mahlavu cells at 1 uM after 24 to 72 hrs by Western blot analysis. The assay is classed as functional, cell-based. Background: Immunoblotting shows a protein as a band on a membrane.
The species named for assay [13] is Homo sapiens. Nature of the assay: Induction of SAPK/JNK phosphorylation at Thr183/Tye185 residues in human HuH7 cells at 1 uM after 24 to 72 hrs by Western blot analysis. It is filed as cell-based.
Assay [14] concerns Mahlavu. Description: Induction of apoptosis in human Mahlavu cells assessed as chromatin condensation at 1 uM by Hoechst staining-based assay. The assay is classed as functional, cell-based.
The test system of assay [15] is Mahlavu. Nature of the assay: Cell cycle arrest in human Mahlavu cells assessed as accumulation of cells at subG1 phase at 1 uM after 48 hrs by propidium iodide staining-based flow cytometric analysis (reference value: 22.6%). It is filed as functional.
In assay [16] the test system is Huh-7. Description: Induction of apoptosis in human HuH7 cells assessed as viable cells at 1 uM after 48 hrs by Annexin V-FITC/propidium iodide staining-based flow cytometric analysis (reference value: 97.42%). The assay is classed as functional. The following applies: Huh-7, 48 h, read-out: Activity.
Assay [17] deals with MCF7. Description: Cytotoxicity against human MCF7 cells after 72 hrs by SRB assay. It is filed as functional, cell-based. Conditions: Homo sapiens, MCF7, 72 h; read-out: IC50. In short, it runs like this:
as §1

For assay [18], the system named is Huh-7. Description: Induction of apoptosis in human HuH7 cells assessed as necrotic cells at 1 uM after 24 hrs by Annexin V-FITC/propidium iodide staining-based flow cytometric analysis (reference value: 0.03%). It is filed as functional.

Usually IC50 stands for the concentration needed to halve the response being measured.

On to `COc1ccc2c3c(c4cc(OC)c(OC)cc4c2c1)CN1CCCC[C@@H]1C3`, for which the IC50 came to 16 nM in [1], 70 nM in assay [2], 60 nM in assay [11] and 5 nM in assay [17]. Moreover, the inhibition result in assay [3] is “Active”. The result in assay [4], in [12], in assay [13] and in [14] was Active. The Activity in assay [5] amounted to 43.1%; in assay [6], 26.9%; in [7], 12.74%; in [8], 24.4%; in [10], 43.8%; in assay [15] it was 28.3%. For the same compound, the Activity in assay [18] amounted to 0%. Moreover, the viability at 1 µM in assay [9] turned out to be 98.9%; in assay [16], 93.8%.

`COc1ccc2c3c(c4cc(OC)c(OC)cc4c2c1)CN1CCCCC1C3O` (racemic): the IC50 in assay [1] is 17 nM; in assay [2] it was less than 2000 nM; in assay [11], 2700 nM; in assay [17], 1 nM. Besides, in assay [3], the inhibition result is “Active”. Moreover, the outcome in [4], in assay [12], in [13] and in [14] was Active. Further, the Activity was found to be 31.6% in assay [5]; 48.9% in assay [6]; 35.08% in [7]; 18.1% in assay [8]; 36.8% in assay [10]; 20.4% in assay [15]. The Activity in [18] turned out to be 0%. The viability at 1 µM worked out at 99.1% in [9] and 94.2% in [16].
